Source: PubChem BioAssay (The Scripps Research Institute Molecular Screening Center)
M4 ag – CHRM4 agonism in calcium assay. P08173. CHO-K1 hM4/Gqi5, Fluo-8 calcium fluorescence; vehicle 0%, full acetylcholine response 100%. activation, % at 3 µM. actives 0.14% (n = 360,000). AID 624127;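 active = activation above the run mean over all test wells plus 3 SD, cut at about 32% in these data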;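 also: peak over basal fluorescence ratio per well then scaled between controls; 0% = DMSO wells and 100% = acetylcholine at EC100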
Target sequence (P08173 whole entry, looked up): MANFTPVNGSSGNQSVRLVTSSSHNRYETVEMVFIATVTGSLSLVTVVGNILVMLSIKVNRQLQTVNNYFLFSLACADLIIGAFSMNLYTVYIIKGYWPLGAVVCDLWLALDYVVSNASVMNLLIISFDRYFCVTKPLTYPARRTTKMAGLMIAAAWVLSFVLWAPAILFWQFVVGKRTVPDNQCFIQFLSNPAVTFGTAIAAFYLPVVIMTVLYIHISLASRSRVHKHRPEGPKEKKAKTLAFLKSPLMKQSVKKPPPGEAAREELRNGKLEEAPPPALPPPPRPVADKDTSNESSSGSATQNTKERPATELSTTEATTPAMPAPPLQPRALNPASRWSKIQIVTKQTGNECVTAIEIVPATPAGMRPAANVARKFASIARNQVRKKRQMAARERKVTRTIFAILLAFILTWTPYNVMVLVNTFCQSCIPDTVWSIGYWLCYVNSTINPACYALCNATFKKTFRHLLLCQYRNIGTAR
M4 antag – CHRM4 antagonism in calcium assay | P08173 | CHO-hM4 cells, ACh EC80, Fluo-8 calcium fluorescence | inhibition, % at 3 µM | actives 0.73% (n = 360,000) | AID 624125;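 active = inhibition above its plate's cutoff, the mean inhibition of sample wells plus 3 SD, cut at about 27% in these data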;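 also: 0% = acetylcholine EC80 with DMSO and 100% = DMSO without agonist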
M4 PAM – CHRM4 positive allosteric modulation; P08173; CHO-K1 hM4/Gqi5, Fluo-8 calcium fluorescence, ACh EC20; 0% = ACh EC20, 100% = maximal ACh; activation, % at 3 µM; actives 0.4% (n = 360,000); AID 624126;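 active = activation above its plate's cutoff, the mean activation of sample wells plus 3 SD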
M5 PAM – CHRM5 positive allosteric modulation; actives 0.3% (n = 360,000); activation, % at 3 µM; CHO-K1 hM5, Fluo-8 calcium, ACh EC20 PAM; 0% = ACh EC20, 100% = ACh EC100; AID 624038;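 active = activation above the run cutoff, the mean activation of all test compounds plus 3 SD, cut at about 18% in these data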
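Measured by: Fluo-8 calcium fluorescence; material: human M5 receptor in CHO-K1 cells; schedule: Post-acetylcholine fluorescence recording 140 s; benchmarks: low control EC20 acetylcholine (0%), high control EC100 acetylcholine (100%); read-out: Max/basal fluorescence ratio as % of EC20–EC100 ACh window; compound: single dose, 3 µM nominal final test concentration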
CHRM5 antagonist – blocks acetylcholine activation of human M5 receptor; CHO-hM5 cells, Fluo-8 calcium fluorescence, ACh EC80; inhibition, % at 3 µM; P08912; actives 0.59% (n = 360,000);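 active = inhibition above a per-plate cutoff, the mean of that plate's test compounds plus 3 SD, cut at about 27% in these data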;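 also: 0% = acetylcholine EC80 with DMSO and 100% = DMSO without agonist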
M5 ag – CHRM5 agonism in calcium assay; P08912; CHO-K1 hM5 cells, Fluo-8 calcium fluorescence; 0% DMSO wells, 100% maximal acetylcholine response; activation, % at 3 µM; actives 0.19% (n = 360,000); AID 624037;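 active = activation above the run's mean over test compounds plus 3 SD, cut at about 23% in these data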;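 also: signal is peak over basal fluorescence ratio across the kinetic read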
An asterisk follows results filed as active. Only some compounds are listed: those with a hit (about 1.9% of all), similar ones and a draw of the others.

SMILES | M4 ag | M4 antag | M4 PAM | M5 PAM | CHRM5 antagonist | M5 ag
OC(CCCN1CCCCC1)(c1ccccc1)c1ccc(C(F)(F)F)cc1 (stereo not drawn) | 5 | 50* | -11 | -31 | 13 | -12
CCN(Cc1ccccc1)C(=O)COC(=O)[C@@H]1CCCN1C(=O)c1cccs1 | 2 | -2 | 8 | 0 | 10 | 0
O=C1c2ccccc2NC(c2ccccc2O)N1c1ccc(F)cc1 (stereo not drawn) | 1 | -4 | -4 | -6 | 4 | -6
COC(=O)CCCCCCCCCCN1CCCCC1 | 2 | 40* | -16 | -6 | -1 | -9
CSc1cccc(NC(=S)N(CCN(C)C)C(C)c2ccncc2)c1 (stereo not drawn) | 4 | 7 | 3 | 0 | 7 | 2
CC(C)(C)c1ccc(CC(=O)N2CCC2(C)C(=O)Nc2cnc3ccccc3c2)cc1 (stereo not drawn) | 19 | 23 | -12 | -17 | 24 | 5
CC(=O)Nc1ccc(S(=O)(=O)NC2CC(=O)N(c3ccc(C)c(C)c3)C2)cc1 (stereo not drawn) | 1 | 3 | 5 | -7 | 1 | 3
COc1ccc(C(=O)OCC(=O)NC2CCCCCC2)c(OC)c1 | 1 | -12 | -2 | 0 | -3 | -1
Cc1ccc(C2=NN(S(=O)(=O)c3ccccc3)C(c3ccccc3O)C2)cc1 (stereo not drawn) | 2 | 6 | 3 | 3 | -8 | -5
O=C(Nc1nnc(-c2ccco2)o1)c1ccc(S(=O)(=O)N2CCCC2)cc1 | 1 | 5 | 2 | 7 | -15 | 0
Cc1ccc(NS(=O)(=O)c2ccc(C(=O)N3CC(C)CC(C)C3)cc2)cc1 (stereo not drawn) | 107* | 35* | -19 | -15 | 31* | 56*
CN(C)C(=O)c1ccc(NC(=O)c2sccc2-c2ccccc2)cc1 | 2 | -2 | -1 | -7 | 5 | -2
COc1ccc(CN(C)Cc2c(O)ccc3cc(Br)ccc23)cc1OC | 5 | -24 | 4 | 23* | -10 | 1
CCOC(=O)C1(CCOc2ccccc2)CCN(Cc2ccc(O)cc2)CC1 | 9 | -5 | -14 | -34 | 28* | -20
CCCn1c(N)c(C(=O)CN2CCN(S(=O)(=O)c3cccc(Cl)c3)CC2)c(=O)[nH]c1=O | 3 | -17 | 9 | 6 | 1 | -10
Cc1noc(C)c1S(=O)(=O)Nc1ccc2c(c1)CC(=O)N([C@H](C)CO)C[C@H](C)[C@H](CN(C)S(=O)(=O)c1ccc(F)cc1)O2 | 1 | 59* | -14 | 7 | 4 | -7
O=C(NC(=S)N1CCCC1)c1ccc(Cl)cc1Cl | 0 | 0 | -5 | -1 | -2 | -1
CCc1cccc(C)c1NC(=O)CN(C)C1=NS(=O)(=O)c2ccccc21 | 0 | 3 | 4 | 0 | 3 | 1
CC(=O)[C@@]1(O)CCC2C3C=CC4=CC(=O)CC[C@]4(C)C3CC[C@@]21C (stereo partly drawn) | 2 | 4 | 7 | 1 | 2 | 1
Cc1nc2scc(-c3ccc(C(C)(C)C)cc3)c2c(=O)n1N | 15 | 9 | -15 | -19 | 33* | 4
NS(=O)(=O)c1ccc(Nc2nc(-c3cccc([N+](=O)[O-])c3)cs2)cc1 | 6 | 0 | -16 | -13 | 8 | 10
COCOCCn1cc(CN2CCS(=O)(=O)N(Cc3ccc(-c4cccc(CO)c4)cc3)C(C)C2=O)nn1 (stereo not drawn) | 0 | -6 | 1 | -1 | 1 | 1
O=C(Nc1cccc(C(=O)Nc2ccc(Br)cc2)c1)c1ccccc1 | 20 | 17 | -12 | -24 | 31* | -2
CCN(CC)CC#CCC(C)(c1ccccc1)c1ccccc1 | 3 | 63* | -37 | -21 | 17 | -12
Fc1cccc(Cc2noc(CN3CCCN(C4Cc5ccccc5C4)CC3)n2)c1 | 2 | 54* | -22 | -20 | 2 | -12
CCCCn1c(N)c(N(CC(C)C)C(=O)c2cccc(S(=O)(=O)N3CCCCCC3)c2)c(=O)[nH]c1=O | 1 | -4 | 9 | 5 | 2 | -3
O=C(CNC(=O)c1cnccn1)Nc1ccc(F)c(F)c1F | 1 | -8 | 7 | 21* | -12 | 15
Cc1ccccc1C(=O)Nc1ccc(-c2nc3ccc(C(=O)c4ccccc4)cc3[nH]2)cc1 | 11 | 36* | -20 | -23 | 24 | -4
